pIC50: −log10 of the molar value.
Experiments:
[1] = tested on: MDA-MB-435; test: Cytotoxicity against human MDA-MB-435 cells incubated for 72 hrs by MTT assay; type: functional, cell-based; conditions: MDA-MB-435, 72 h
Outline: (§1)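 Cells were kept in DMEM (MDA-MB-435, MCF7, LNCaP) or RPMI (HT29, HCT116) with 10% heat-inactivated FBS and 2 mM L-glutamine, subconfluent and in exponential growth. They were seeded, allowed to adhere overnight, then exposed continuously to compound (10 mM DMSO stock) for 72 h. MTT was added to 0.3 mg/mL final for 3–4 h at 37 °C, formazan was dissolved in DMSO, and absorbance was read at 570 nm. Runs were in triplicate; IC50 came from log concentration versus percent cell kill.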

[2] = tested on: SK-BR-3; test: Cytotoxicity against human SKBR3 cells incubated for 72 hrs by MTT assay; type: functional, cell-based; conditions: SK-BR-3, 72 h
[3] = tested on: HCT-116; test: Cytotoxicity against p53 expressing human HCT116 cells incubated for 72 hrs by MTT assay; type: functional, cell-based; conditions: HCT-116, 72 h; outline: as §1
[4] = tested on: MCF7; test: Cytotoxicity against human MCF7 cells incubated for 72 hrs by MTT assay; type: functional, cell-based; conditions: MCF7, 72 h; outline: as §1
[5] = tested on: HT-29; test: Cytotoxicity against human HT-29 cells incubated for 72 hrs by MTT assay; type: functional, cell-based; conditions: HT-29, 72 h; outline: as §1
[6] = tested on: HCT-116; test: Cytotoxicity against p53 deficient human HCT116 cells incubated for 72 hrs by MTT assay; type: functional, cell-based; conditions: HCT-116, 72 h; outline: as §1
[7] = tested on: LNCaP; test: Cytotoxicity against human LNCAP cells incubated for 72 hrs by MTT assay; type: functional, cell-based; outline: as §1
[8] = molecular target: T1, Human immunodeficiency virus type 1 integrase (Human immunodeficiency virus 1, UniProt Q7ZJM1); test: Inhibition of HIV1 integrase strand transfer activity using [32P]-labeled linear oligonucleotide substrate
T1 sequence (Q7ZJM1 whole entry): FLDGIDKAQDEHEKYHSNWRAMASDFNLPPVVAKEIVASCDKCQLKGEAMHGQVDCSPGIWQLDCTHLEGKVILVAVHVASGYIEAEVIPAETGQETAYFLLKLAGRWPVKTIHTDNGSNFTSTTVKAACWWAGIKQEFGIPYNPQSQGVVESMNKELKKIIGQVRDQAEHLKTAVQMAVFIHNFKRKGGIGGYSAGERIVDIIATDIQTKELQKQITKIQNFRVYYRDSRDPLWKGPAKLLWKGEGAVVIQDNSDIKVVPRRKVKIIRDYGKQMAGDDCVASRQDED

[9] = molecular target: T1, Human immunodeficiency virus type 1 integrase; test: Inhibition of HIV1 integrase 3'-processing activity using [32P]-labeled linear oligonucleotide substrate
[10] = tested on: HEY; test: Cytotoxicity against human HEY cells incubated for 72 hrs by MTT assay; type: functional, cell-based
[11] = molecular target: Receptor tyrosine-protein kinase erbB-2 (Homo sapiens) (UniProt P04626); test: Inhibition of ErbB2 at 10 uM incubated for 60 mins using poly(Glu,Tyr)4:1 substrate and 10 uM ATP by ELISA
Sequence of Receptor tyrosine-protein kinase erbB-2 (Homo sapiens) (P04626 whole entry): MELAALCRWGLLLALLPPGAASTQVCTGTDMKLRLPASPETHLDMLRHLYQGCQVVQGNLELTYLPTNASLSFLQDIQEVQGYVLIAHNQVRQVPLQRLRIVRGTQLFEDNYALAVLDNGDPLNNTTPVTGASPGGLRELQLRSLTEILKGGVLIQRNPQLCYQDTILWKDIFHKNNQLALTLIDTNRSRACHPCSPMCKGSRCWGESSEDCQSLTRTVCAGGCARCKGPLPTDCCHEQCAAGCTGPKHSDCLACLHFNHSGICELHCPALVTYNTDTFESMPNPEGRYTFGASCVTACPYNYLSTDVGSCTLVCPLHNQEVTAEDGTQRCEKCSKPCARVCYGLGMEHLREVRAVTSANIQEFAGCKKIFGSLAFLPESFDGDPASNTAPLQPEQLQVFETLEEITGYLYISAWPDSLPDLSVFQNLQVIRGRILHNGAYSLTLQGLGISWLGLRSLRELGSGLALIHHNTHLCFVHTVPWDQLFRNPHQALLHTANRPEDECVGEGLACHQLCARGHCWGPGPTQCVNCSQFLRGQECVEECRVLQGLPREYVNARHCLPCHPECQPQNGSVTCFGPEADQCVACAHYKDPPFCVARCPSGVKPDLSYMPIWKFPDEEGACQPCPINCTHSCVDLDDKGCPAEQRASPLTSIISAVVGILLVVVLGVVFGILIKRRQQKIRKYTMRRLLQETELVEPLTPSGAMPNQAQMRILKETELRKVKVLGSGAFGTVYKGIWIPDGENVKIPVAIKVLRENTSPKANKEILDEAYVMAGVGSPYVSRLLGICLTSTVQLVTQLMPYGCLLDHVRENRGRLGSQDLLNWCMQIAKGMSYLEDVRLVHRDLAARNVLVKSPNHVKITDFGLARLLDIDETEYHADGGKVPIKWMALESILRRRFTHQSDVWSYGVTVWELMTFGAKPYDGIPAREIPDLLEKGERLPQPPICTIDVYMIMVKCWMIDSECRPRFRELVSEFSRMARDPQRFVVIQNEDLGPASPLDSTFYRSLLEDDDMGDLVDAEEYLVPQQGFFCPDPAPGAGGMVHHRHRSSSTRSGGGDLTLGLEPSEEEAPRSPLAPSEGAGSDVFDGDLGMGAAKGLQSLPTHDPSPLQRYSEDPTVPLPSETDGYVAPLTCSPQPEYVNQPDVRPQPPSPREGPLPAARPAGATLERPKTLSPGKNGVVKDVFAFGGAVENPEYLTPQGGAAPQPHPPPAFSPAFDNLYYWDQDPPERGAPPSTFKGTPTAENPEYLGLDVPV
Outline: (§2)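 ELISA with Poly(Glu,Tyr)4:1 (20 μg/mL) precoated as substrate and 10 μM ATP, in 50 mM HEPES pH 7.4, 20 mM MgCl2, 0.1 mM MnCl2, 0.2 mM Na3VO4, 1 mM DTT. Compound was tested at 10 μM, in duplicate. Kinase reaction ran 60 min at 37 °C. Phosphotyrosine was detected with PY99 and HRP anti-mouse IgG, developed with o-phenylenediamine/H2O2, stopped with H2SO4 and read at 492 nm. Inhibition = [1 − A492 treated/A492 control] × 100%. References: lapatinib (ErbB2) and PP2 (Src), each at 10 μM.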

[12] = molecular target: Proto-oncogene tyrosine-protein kinase Src (Homo sapiens) (UniProt P12931); test: Inhibition of SRC at 10 uM incubated for 60 mins using poly(Glu,Tyr)4:1 substrate and 10 uM ATP by ELISA; outline: as §2
Sequence of Proto-oncogene tyrosine-protein kinase Src (Homo sapiens) (P12931 2-536 limits assumed): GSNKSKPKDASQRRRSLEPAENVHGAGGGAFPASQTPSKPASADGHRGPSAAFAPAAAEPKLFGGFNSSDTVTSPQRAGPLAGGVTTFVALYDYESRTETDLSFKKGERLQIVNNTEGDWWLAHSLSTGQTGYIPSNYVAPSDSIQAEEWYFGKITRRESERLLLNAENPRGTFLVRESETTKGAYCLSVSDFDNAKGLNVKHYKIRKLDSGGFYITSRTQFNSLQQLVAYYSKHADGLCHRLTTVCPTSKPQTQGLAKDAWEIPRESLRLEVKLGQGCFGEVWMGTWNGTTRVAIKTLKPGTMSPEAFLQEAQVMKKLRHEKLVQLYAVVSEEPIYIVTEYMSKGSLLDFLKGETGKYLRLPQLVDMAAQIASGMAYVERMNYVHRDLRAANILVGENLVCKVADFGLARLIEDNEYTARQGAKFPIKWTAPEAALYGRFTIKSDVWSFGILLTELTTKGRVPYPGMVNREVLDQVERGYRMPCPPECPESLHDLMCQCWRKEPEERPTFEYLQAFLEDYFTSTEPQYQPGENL

SMILES	pIC50 [1]	pIC50 [2]	pIC50 [3]	pIC50 [4]	pIC50 [5]	pIC50 [6]	pIC50 [7]	pIC50 [8]	pIC50 [9]	pIC50 [10]	inhibition [11]	inhibition [12]
CC(C)(C)OC(=O)N1CCC(Nc2c(C(=O)NCc3ccc(F)cc3)nc(Br)c3cccnc23)CC1	4.70	6.00	< 5.00	< 5.00	< 5.00	5.05	< 5.00					
NCCNc1c(C(=O)NCc2ccc(F)cc2)nc(Br)c2cccnc12	4.92		< 4.70	5.22		< 4.70		< 4.00	< 4.00			
N[C@H]1CC[C@H](Nc2c(C(=O)NCc3cccs3)nc(Br)c3cccnc23)CC1	5.39			5.14						4.96		
COC(=O)c1nc(Br)c2cccnc2c1N[C@H]1CC[C@H](N)CC1	< 4.70			< 4.70						< 4.70		
N[C@H]1CC[C@H](Nc2c(C(=O)NCc3ccco3)nc(Br)c3cccnc23)CC1	< 5.00	5.00	< 5.00							< 5.00		
CS(=O)(=O)CCNCc1ccc(-c2ccc3ncnc(Nc4ccc(OCc5cccc(F)c5)c(Cl)c4)c3c2)o1											92%	
N[C@H]1CC[C@H](Nc2c(C(=O)NCc3ccccn3)nc(Br)c3cccnc23)CC1	5.40			4.82						< 4.70		
C[C@H](Nc1c(C(=O)NCc2ccc(F)cc2)nc(Br)c2cccnc12)c1ccccc1	< 4.70		< 4.70			< 4.70		< 3.95	< 3.95			
O=C(NCc1ccc(F)cc1)c1nc(Br)c2cccnc2c1NCc1ccc(F)cc1	< 4.70		< 4.70			< 4.70		< 4.00	< 4.00			
N[C@H]1CC[C@H](Nc2c(C(=O)NCc3cccc(C(F)(F)F)c3)nc(Br)c3cccnc23)CC1	5.38			4.82						4.92		
N[C@H]1CC[C@H](NC(=O)c2nc(Br)c3cccnc3c2NCc2ccc(F)cc2)CC1	5.18	5.55	5.19							5.15	3%	0%
CNCCCNc1c(C(=O)NCc2ccc(F)cc2)nc(Br)c2cccnc12	4.96	6.00	5.05	< 5.00	< 5.00	< 5.00	5.10					
N[C@H]1CC[C@H](Nc2c(C(=O)NCc3ccc(F)cc3)nc(N3CCCCC3)c3cccnc23)CC1	5.30	< 5.00	5.10	5.30		5.07						
N[C@H]1CC[C@H](Nc2c(C(=O)NCCc3ccccc3)nc(Br)c3cccnc23)CC1	5.10	5.15	5.06							5.22	0%	
N[C@H]1CC[C@H](Nc2c(C(=O)NCc3ccc(Oc4ccccc4)cc3)nc(Br)c3cccnc23)CC1	5.40			5.10						5.05		
CC(C)(C)OC(=O)N1CCN(c2c(C(=O)NCc3ccc(F)cc3)nc(Br)c3cccnc23)CC1	5.00	5.52	< 5.00	< 5.00	< 5.00	< 5.00	< 5.00					

SMILES	pIC50 [1]	pIC50 [2]	pIC50 [3]	pIC50 [4]	pIC50 [5]	pIC50 [6]	pIC50 [7]	pIC50 [8]	pIC50 [9]	pIC50 [10]	inhibition [11]	inhibition [12]
Nc1cccc(Nc2c(C(=O)NCc3ccc(F)cc3)nc(Br)c3cccnc23)c1	5.10	< 5.00	< 5.00	5.10	< 5.00	< 5.00	5.10					
COc1cccc(CNC(=O)c2nc(Br)c3cccnc3c2N[C@H]2CC[C@H](N)CC2)c1	5.15	5.22	5.22							5.15	0%	
C[C@H](NC(=O)c1nc(Br)c2cccnc2c1N[C@H]1CC[C@H](N)CC1)c1ccc(F)cc1	< 5.00	5.05	< 5.00							< 5.00		
COC(=O)CNc1c(C(=O)NCc2ccc(F)cc2)nc(Br)c2cccnc12	5.00	6.00	< 5.00	< 5.00	< 5.00	< 5.00	5.30					
N[C@H]1CC[C@H](Nc2c(C(=O)NCc3ccccc3)nc(Br)c3cccnc23)CC1	5.15	5.10	5.15							5.10	0%	
CN(C)c1ccc(CNC(=O)c2nc(Br)c3cccnc3c2N[C@H]2CC[C@H](N)CC2)cc1	5.40			5.30						5.28		
C[C@@H](Nc1c(C(=O)NCc2ccc(F)cc2)nc(Br)c2cccnc12)c1ccccc1	< 4.70		< 4.70			< 4.70		< 3.95	< 3.95			
O=C(NCc1ccc(F)cc1)c1nc(Br)c2cccnc2c1NCCCNc1c(C(=O)NCc2ccc(F)cc2)nc(Br)c2cccnc12	< 4.70		< 4.70			< 4.70		< 4.00	< 4.00			
N[C@H]1CC[C@H](Nc2c(C(=O)NC3CCCCC3)nc(Br)c3cccnc23)CC1	< 5.00	5.38	< 5.00	5.28						5.28		
O=C(NCc1ccc(F)cc1)c1nc(Br)c2cccnc2c1NCc1ccccc1	< 4.70		< 4.70			< 4.70		< 4.00	< 4.00			
CC(C)(C)n1nc(-c2ccc(Cl)cc2)c2c(N)ncnc21												94%
O=C(NCCCNc1c(C(=O)NCc2ccc(F)cc2)nc(Br)c2cccnc12)c1ccccc1	< 4.70	6.00	< 5.00	5.70	< 5.00	< 5.00	< 5.00					
N[C@H]1CC[C@H](Nc2c(C(=O)NCc3ccc4c(c3)OCO4)nc(Br)c3cccnc23)CC1	5.15	5.22	5.15							5.40	0%	
CNc1c(C(=O)NCc2ccc(F)cc2)nc(Br)c2cccnc12	< 4.70		< 4.70			< 4.70		< 4.00	< 4.00			
N[C@H]1CC[C@H](Nc2c(C(=O)Nc3ccccc3)nc(Br)c3cccnc23)CC1	6.00	5.70	5.70							6.00	0%	
N[C@H]1CC[C@H](Nc2c(C(=O)NCc3ccc(F)cc3)nc(N3CCCCS3(=O)=O)c3cccnc23)CC1	5.30	5.07	< 5.00	4.89	< 5.00	< 5.00	5.10					

Reference: ChEMBL document CHEMBL2176962, “Repositioning HIV-1 integrase inhibitors for cancer therapeutics: 1,6-naphthyridine-7-carboxamide as a promising scaffold with drug-like properties” (J Med Chem, 2012)
